ChEMBL document CHEMBL1128742, “Novel thiazole derivatives as inhibitors of superoxide production by human neutrophils: synthesis and structure-activity relationships” (J Med Chem, 1995)

Test system: not listed separately
Assay: Solubility was measured by shaking with water
Format: physicochemical
Conditions: not given; call rule not given here
In short: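 Aqueous solubility: compound shaken with water; dissolved amount quantified by HPLC.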

Structure (SMILES)	solubility thermodynamic
CCOc1ccc(-c2nc(-c3cc(OC(C)=O)cc(OC(C)=O)c3)cs2)cc1OCC	< 0.001 mg/mL

Test system: not listed separately
Assay: Solubility was measured by shaking with water and 1 equiv of NaOH
Format: physicochemical
Conditions: water with 1 equiv of NaOH
In short: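 Solubility: compound shaken with water plus 1 equiv NaOH; dissolved amount quantified by HPLC.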

Structure (SMILES)	solubility
CCOc1ccc(-c2nc(-c3cccc(C(=O)O)c3)cs2)cc1OCC	23 mg/mL
CCOc1ccc(-c2nc(-c3ccc(C(=O)O)o3)cs2)cc1OCC	23 mg/mL
CCOc1ccc(-c2nc(-c3cccc(C(=O)O)n3)cs2)cc1OCC [TETOMILAST]	21 mg/mL
CCOc1ccc(-c2nc(-c3ccccc3C(=O)O)cs2)cc1OCC	21 mg/mL
CCOc1ccc(-c2nc(-c3ccc(C(=O)O)s3)cs2)cc1OCC	23 mg/mL
CCOc1ccc(-c2nc(-c3ccc(C(=O)O)cc3)cs2)cc1OCC	23 mg/mL

Organism: Homo sapiens
Assay: In vitro inhibitory activity against superoxide production from human neutrophils stimulated with f-MLP; NE= No effect
Format: functional
Conditions: not given
In short: (§1)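 Neutrophils isolated from fresh venous blood of healthy adults by dextran sedimentation and Ficoll-paque gradient. Cells diluted in Hepes–Hanks, pH 7.4, then held at 1 × 10^6 cell/mL and preincubated 20 min at 37 °C with or without compound. Cytochalasin B (1 μg/mL final) added 10 min and ferricytochrome c (106 μM final) added 4 min before f-MLP stimulation. Reaction stopped with 1 mM N-ethylmaleimide, cells spun down, superoxide read as SOD-inhibitable absorbance at 550 nm.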

Structure (SMILES)	IC50
CCCCCCCCCCOc1ccc(-c2nc(-c3ccc4c(c3)CCC(=O)N4)cs2)cc1OCCCCCCCCCC	Not Active

Organism: Homo sapiens
Assay: In vitro inhibitory activity against superoxide production from human neutrophils stimulated with f-MLP; act.= activation of superoxide production
Format: functional
Conditions: not given
In short: as §1

Structure (SMILES)	IC50
COc1cccc(-c2nc(-c3ccc4c(c3)CCC(=O)N4)cs2)c1OC	Active

Organism: Homo sapiens
Assay: In vitro inhibitory activity against superoxide production from human neutrophils stimulated with f-MLP; No effect
Format: functional
Conditions: not given
In short: as §1

Structure (SMILES)	IC50
CC(=O)Oc1ccc(-c2nc(-c3ccc4c(c3)CCC(=O)N4)cs2)cc1OC(C)=O	Not Active

Organism: Homo sapiens
Assay: In vitro inhibitory activity against superoxide production from human neutrophils stimulated with f-MLP
Format: functional
Conditions: not given
In short: as §1

Structure (SMILES)	IC50
CCCOc1cc(-c2nc(-c3ccc4c(c3)CCC(=O)N4)cs2)ccc1OC	90 nM
COc1ccc(-c2nc(-c3ccc4c(c3)CCC(=O)N4)cs2)cc1	9000 nM
COc1ccc(/C=C/c2nc(-c3ccc4c(c3)CCC(=O)N4)cs2)cc1OC	2800 nM
COc1ccc(Cc2nc(-c3ccc4c(c3)CCC(=O)N4)cs2)cc1OC	10000 nM
c1ccc(-c2csc(-c3cccnc3)n2)cc1	1000 nM
COc1ccc(-c2nc(-c3ccc4c(c3)CCC(=O)N4)co2)cc1OC	> 10000 nM
O=C1CCc2cc(-c3csc(-c4ccccc4)n3)ccc2N1	> 10000 nM
COc1ccc(C(=O)c2nc(-c3ccc4c(c3)CCC(=O)N4)cs2)cc1OC	1000 nM
O=C1CCc2cc(-c3csc(-c4cccnc4)n3)ccc2N1	1000 nM
CCOc1ccc(-c2nc(-c3ccc4c(c3)CCC(=O)N4)cs2)cc1OC	600 nM
CCOc1ccc(-c2nc(-c3ccc4c(c3)CCC(=O)N4)cs2)cc1OCC	80 nM
CCCCOc1cc(-c2nc(-c3ccc4c(c3)CCC(=O)N4)cs2)ccc1OC	300 nM
CCOc1ccc(-c2nc(-c3cccc(C(=O)O)c3)cs2)cc1OCC	5 nM
COc1cc(-c2nc(-c3ccc4c(c3)CCC(=O)N4)cs2)ccc1[S+](C)[O-] (stereo not given)	800 nM
CCOc1ccc(-c2nc(-c3ccc(C(=O)O)o3)cs2)cc1OCC	20 nM
CCOc1ccc(-c2nc(-c3cc(OC(C)=O)cc(OC(C)=O)c3)cs2)cc1OCC	1 nM
CCOc1ccc(-c2nc(-c3cccc(C(=O)O)n3)cs2)cc1OCC [TETOMILAST]	70 nM
Nc1ccc(-c2csc(-c3cccnc3)n2)cc1	3000 nM
COc1cc(-c2nc(-c3ccc4c(c3)CCC(=O)N4)cs2)ccc1SC	400 nM
COc1ccc(-c2nc(-c3ccc4c(c3)CCC(=O)N4)cs2)cc1OC	300 nM
COc1ccc(-c2nc(-c3ccc4c(c3)CCC(=O)N4)c[nH]2)cc1OC	> 10000 nM
CCOc1ccc(-c2nc(-c3ccccc3C(=O)O)cs2)cc1OCC	> 10000 nM
COc1ccc(-c2nc(-c3ccc4c(c3)CCC(=O)N4)cs2)c(OC)c1	3000 nM
c1cncc(-c2csc(-c3cccnc3)n2)c1	1000 nM
O=C1CCc2cc(-c3csc(-c4ccc(O)c(O)c4)n3)ccc2N1	1000 nM
CCOc1ccc(-c2nc(-c3ccc(C(=O)O)s3)cs2)cc1OCC	80 nM
CCOc1cc(-c2nc(-c3ccc4c(c3)CCC(=O)N4)cs2)ccc1OC	90 nM
CCOc1ccc(-c2nc(-c3ccc(C(=O)O)cc3)cs2)cc1OCC	200 nM

Organism: Homo sapiens
Assay: In vitro inhibitory activity against superoxide production from human neutrophils stimulated with f-MLP; NE indicates no effect
Format: functional
Conditions: not given
In short: as §1

Structure (SMILES)	IC50
COc1cc(OC)cc(-c2nc(-c3ccc4c(c3)CCC(=O)N4)cs2)c1	Not Active
CCCOc1ccc(-c2nc(-c3ccc4c(c3)CCC(=O)N4)cs2)cc1OC	Not Active
Cc1ccc(-c2nc(-c3ccc4c(c3)CCC(=O)N4)cs2)cc1C	Not Active
CCCOc1ccc(-c2nc(-c3ccc4c(c3)CCC(=O)N4)cs2)cc1OCCC	Not Active
CCCCOc1ccc(-c2nc(-c3ccc4c(c3)CCC(=O)N4)cs2)cc1OC	Not Active
O=C1CCc2cc(-c3csc(-c4ccc5c(c4)OCCO5)n3)ccc2N1	Not Active
O=C1CCc2cc(-c3csc(-c4ccc([N+](=O)[O-])cc4)n3)ccc2N1	Not Active
CCCCOc1ccc(-c2nc(-c3ccc4c(c3)CCC(=O)N4)cs2)cc1OCCCC	Not Active
COc1cc(-c2nc(-c3ccc4c(c3)CCC(=O)N4)cs2)ccc1S(C)(=O)=O	Not Active
O=C1CCc2cc(-c3csc(-c4ccc(C(=O)O)cc4)n3)ccc2N1	Not Active
COc1ccc(C(O)c2nc(-c3ccc4c(c3)CCC(=O)N4)cs2)cc1OC (stereo not given)	Not Active
O=C1CCc2cc(-c3csc(-c4ccc(Cl)cc4)n3)ccc2N1	Not Active
